High-throughput results as filed in PubChem.
TCR-CD3 inh: inhibitors of human TCR-CD3 interaction, primary screen, biochemical, fluorescence, TAMRA-labeled TCR probe; T-cell receptor (TCR); inhibition, % at 9.4 µM; 360,000 compounds, 0.37% hits; in the data active = inhibition above about 19%;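 also: recombinant mutant TCR 2C K166C tagged with TAMRA read by polarization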
HTRA1 inh: HTRA1 serine protease inhibitors, primary screen, biochemical, fluorescence polarization, HTS; 340,000 compounds, 0.5% hits; Q92743; inhibition, % at 5.96 µM; recombinant HTRA1, FP-rhodamine activity-based probe; AID 504803, 2011; in the data active = inhibition above about 36%
Target sequence (Q92743 whole entry, looked up): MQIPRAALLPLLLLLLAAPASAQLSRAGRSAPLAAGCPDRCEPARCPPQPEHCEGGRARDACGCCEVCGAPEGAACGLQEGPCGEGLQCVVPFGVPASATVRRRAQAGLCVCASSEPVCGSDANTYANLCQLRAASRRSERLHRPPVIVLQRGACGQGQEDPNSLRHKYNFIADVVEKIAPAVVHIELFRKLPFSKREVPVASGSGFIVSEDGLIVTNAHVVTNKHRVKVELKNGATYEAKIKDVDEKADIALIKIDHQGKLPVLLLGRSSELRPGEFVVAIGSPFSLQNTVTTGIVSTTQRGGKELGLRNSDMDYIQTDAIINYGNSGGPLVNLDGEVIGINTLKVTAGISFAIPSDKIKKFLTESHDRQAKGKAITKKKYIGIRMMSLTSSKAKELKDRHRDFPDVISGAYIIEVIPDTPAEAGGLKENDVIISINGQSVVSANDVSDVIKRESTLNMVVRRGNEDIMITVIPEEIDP
DDE Tn7 FP inh: inhibitors of Tn7 peptide binding to fibrin DD(E), primary screen, biochemical, fluorescence polarization, human fibrin, Tn7 probe. AID 720508, 2013. inhibition, % at 8.3 µM. 370,000 compounds, 0.13% hits. FP displacement of FITC-Tn7 peptide from fibrin DD(E); 0% = median of compound wells per plate;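 active = inhibition above the mean of compounds falling within the control limits plus 3 SD of them, cut at about 14% in these data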
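Assay system: Human clot-derived fibrin DD(E) complex | Buffer or medium: Tris/NaCl/CaCl2 buffer, pH 7.8 | Repeats: One replicate per compound | Benchmarks: Aha-Tn7 high control | Measure: % inhibition scaled between sample-field median and high-control FP | Schedule: 10 min plus 3 h, room temperature | Signal: Fluorescence polarization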
ABHD4 inh: ABHD4 inhibitors, primary screen, biochemical, fluorescence polarization, mouse. inhibition, % at 8.92 µM. purified mABHD4, FP-Rh probe fluorescence polarization. 370,000 compounds, 0.54% hits. (Lyso)-N-acylphosphatidylethanolamine lipase (Mus musculus), Q8VD66;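 active = inhibition exceeding the mean over every tested compound plus 3 SD, cut at about 30% in these data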
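Assay system: wild-type mouse ABHD4 protein; compound: single nominal dose of 8.92 µM, 0.89% DMSO final; schedule: 45 min + 60 min at 25 °C; measured by: FP readout, ex 525 nm / em 598 nm; evaluation: % inhibition of FP-Rh probe binding versus controls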
Tn6 DDE FP: inhibitors of Tn6 peptide binding to fibrin DD(E), primary screen, biochemical, fluorescence polarization, human fibrin, Tn6 probe; Fibrinogen beta chain (Homo sapiens), P02675; Fibrin DD(E) TRITC-Tn6 fluorescence polarization displacement; inhibition, % at 8.3 µM; 370,000 compounds, 0.21% hits; AID 720509, 2013;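 active = inhibition above a per-campaign cutoff: mean of compounds within control limits plus 3 SD, cut at about 15% in these data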
Large screens that a line does not name were inactive. Most compounds without a hit are left out; they make up all but 1.3% or so of the library.

COc1ccccc1NC(=O)NNC(=O)C(C)Oc1ccc2ccccc2c1 (stereo unspecified)	none
O=C(CCSc1ccc(F)cc1)Nc1ccc(-n2cnnn2)cc1	none
O=C(Cn1ncc2c1-c1ccccc1OC2)Nc1nc2ccccc2s1	TCR-CD3 inh 19
C=CCNC(=O)c1ccsc1N	Tn6 DDE FP 17 (no result: HTRA1 inh)
Cc1cccc(Oc2coc3cc(OC(=O)c4cccs4)ccc3c2=O)c1	HTRA1 inh 69
C/C(=N\NC(=O)c1cccc(Cl)c1)c1cccc(NC(=O)c2ccco2)c1	none
CN(c1ccccc1)S(=O)(=O)c1ccc(NC(=O)c2ccc(-c3ccccc3)cc2)cc1	TCR-CD3 inh 63
CC(=O)Nc1ccc(S(=O)(=O)NCC(=O)OCC(=O)Nc2sccc2C(N)=O)cc1	none
Cc1coc2c1C(=O)C(=O)c1c-2ccc2c(C)cccc12	HTRA1 inh 40 (no result: TCR-CD3 inh, DDE Tn7 FP inh, ABHD4 inh, Tn6 DDE FP)
O=c1[nH]c2c(s1)C=Nc1ccccc1N2	DDE Tn7 FP inh 30
CC(=O)c1ccc2c(c1)C1C=CCC1C(C(=O)O)N2 (stereo unspecified)	TCR-CD3 inh 49, ABHD4 inh 70 (no result: HTRA1 inh)
O=C(Nc1ccc(NC(=O)c2ccco2)cc1)c1ccco1	none
Cc1nn(C2CCS(=O)(=O)C2)c(Cl)c1/C=C/C(=O)OCC(=O)Nc1ccccc1[N+](=O)[O-] (stereo unspecified)	none
O=C(COC(=O)c1ccncc1)Nc1ccccc1	none
Cc1cc(=O)n2nc(N3CCC(C(=O)NC(C)c4ccccc4)CC3)sc2n1 (stereo unspecified)	none
O=C(NCCN1CCc2ccccc2C1)Nc1ccc([N+](=O)[O-])cc1	DDE Tn7 FP inh 15
O=C1C(C2=C(O)c3ccccc3C2=O)=Nc2ccccc21	ABHD4 inh 40
CC(=O)c1cc(O)c2ccccc2c1O	ABHD4 inh 39
O=C(CCc1nc2ccccc2[nH]c1=O)OCc1ccc(S(=O)(=O)N2CCOCC2)cc1	none
COC1=CC(=O)C(C2CC(=O)c3c(O)cc(O)cc3O2)=CC1=O (stereo unspecified)	ABHD4 inh 49
COc1ccc(C=NNC(=O)c2ccccc2NS(=O)(=O)c2cccs2)cc1O	none
Fc1cc(F)cc(NC(=S)N2CCN(c3ncccn3)CC2)c1	none
Fc1ccc(C2CCCCN2Cc2nc(CC3CC3)no2)cc1 (stereo unspecified)	none
COC(=O)C1=C(C)NC(=O)C1(Nc1ccc(Cl)cn1)C(F)(F)F (stereo unspecified)	none
CCOc1ccc(NC(=O)c2cccc(NC(=O)c3ccccc3)c2)cc1	none
COC(=O)c1ccc(OCc2nn[nH]n2)cc1	none
Cn1c(=O)c(Nc2ccc(Cl)cc2)c2c3c(cccc31)C(=O)c1ccccc1-2	TCR-CD3 inh 42, DDE Tn7 FP inh 36, ABHD4 inh 42 (no result: HTRA1 inh)
Cn1nc(C(=O)NCc2ccc(F)cc2)c2c1-c1ccccc1S(=O)(=O)C2	none
CN1CCc2cc3c(c4c2[C@H]1[C@H](O)c1ccccc1-4)OCO3	ABHD4 inh 46
NNC(=O)CP(=O)(c1ccccc1)c1ccccc1	none
Cc1cc(-c2csc(N)n2)c(C)n1-c1ccc(Cl)c(Cl)c1	none
COc1ccc(NC(=S)Nc2ccccc2)cc1	none
Cc1ccc(Oc2coc3cc(OC(=O)c4cccs4)ccc3c2=O)cc1	HTRA1 inh 70
O=C(N/N=C/c1cc(Br)ccc1O)C(=O)Nc1ccccc1OC(F)(F)C(F)F	HTRA1 inh 46
O=[N+]([O-])c1cc(CN2CCCC2)c2cccnc2c1O	HTRA1 inh 54 (no result: TCR-CD3 inh, DDE Tn7 FP inh, ABHD4 inh, Tn6 DDE FP)
CN1\C(=C/C=C/C=C/C=[N+](C)C)C(C)(C)c2ccccc21	Tn6 DDE FP 31
O=c1oc2ccc3ccccc3c2cc1-c1nnc(-c2cccs2)o1	none
C/C(=N\NC(=O)c1ccc(Br)cc1)C1C(=O)c2ccccc2C1=O	TCR-CD3 inh 27, HTRA1 inh 40, ABHD4 inh 36
O=C(CN1CCC(O)(c2ccc(F)cc2)CC1)NCc1ccc(F)cc1	none
CCN1C(=O)/C(=C2\SC(=S)N(c3c(C)n(C)n(-c4ccccc4)c3=O)C2=O)c2ccccc21	none
Cc1ccc(-c2cc(C(=O)NN=Cc3c(O)ccc4ccccc34)[nH]n2)cc1C	none (no result: TCR-CD3 inh, HTRA1 inh)
O=C1c2cc(Br)ccc2N(Cc2ccc(Br)cc2)S(=O)(=O)C1c1cc(Cl)c(Cl)cc1[N+](=O)[O-] (stereo unspecified)	HTRA1 inh 53 (no result: TCR-CD3 inh, DDE Tn7 FP inh, ABHD4 inh, Tn6 DDE FP)
COc1ccc(-n2c(=O)c(CCC(=O)N3CCC(C)CC3)nc3ccccc32)cc1	none
Oc1c(Cl)cc(CN2CCCCC2)c2cccnc12	HTRA1 inh 46 (no result: TCR-CD3 inh, DDE Tn7 FP inh, ABHD4 inh, Tn6 DDE FP)
O=C(NCCc1ccccc1)C1CCCN(S(=O)(=O)c2cccc3nonc23)C1 (stereo unspecified)	DDE Tn7 FP inh 14
Cc1ncc(CO)c(/C=N/NC(=S)Nc2cccc(Cl)c2)c1O	HTRA1 inh 43 (no result: TCR-CD3 inh, DDE Tn7 FP inh, ABHD4 inh, Tn6 DDE FP)
COc1ccc(CNC(=O)C[C@H]2C[C@H](C(=O)N3CCCCC3)[C@@]3(C)c4[nH]c5cc(CCC(=O)N(C)C)ccc5c4CCN3C2=O)cc1OC	Tn6 DDE FP 16
COc1cc(CC2COC(c3ccc(O)c(OC)c3)C2COC(C)=O)ccc1O (stereo unspecified)	TCR-CD3 inh 23
CC1=[N+](C)c2c(ccc3cccnc23)C1(C)C	Tn6 DDE FP 153
Oc1ccc(/C=N/NC(=S)Nc2cccnc2)cc1O	TCR-CD3 inh 24
S=C1Cc2ccccc2N1	ABHD4 inh 34
CN(CCO)c1ccc(C=NNc2ccc([N+](=O)[O-])cc2S(=O)(=O)Nc2ccccc2C(=O)O)cc1	ABHD4 inh 46 (no result: HTRA1 inh)
CC(=O)Nc1c2c3c(cccc3n(C)c1=O)C(=O)c1ccccc1-2	none
O=C(O)c1ccc(S(=O)(=O)/N=C2\C=C(Nc3ccccc3F)C(=O)c3ccccc32)cc1	ABHD4 inh 58
COc1cc(OC)c(-c2c3cc(O)c(=O)cc-3oc3cc(O)c(O)cc23)cc1OC	Tn6 DDE FP active
COc1ccc(NC(=O)N2CCCC2C(=O)NCC2CCCCC2)cc1 (stereo unspecified)	none
CCCn1c(NC(=O)c2ccccc2)nc(Cc2ccccc2)c1Cc1ccccc1	none (no result: TCR-CD3 inh, HTRA1 inh)
COc1cc([N+](=O)[O-])c2nccnc2c1	none
CC(C)c1ccc(S(=O)(=O)/N=C2\C=C(NS(=O)(=O)c3ccccc3)C(=O)c3ccccc32)cc1	ABHD4 inh 51
CC(C)[C@H](NC(=O)c1ccccc1)C(=O)OCC(=O)Nc1ccc2c(c1)OCCO2	none
CCOc1ccc(CCNC(=O)CCNS(=O)(=O)c2ccc(Br)cc2)cc1OCC	none
